# Source: PubChem BioAssay
# Compounds with a hit are over-represented: about 2.3% of the library has one in this group of screens.
# T cell HTS: modulators of CD8 T cell-vesicle binding, primary screen, mouse 2C CD8+ T cells, flow cytometry | 2C CD8+ T cell-vesicle binding; active compounds read low | response (vesicle binding), % at 7 µM | actives 0.068% (n = 330,000) | AID 2052, 2009;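 active means response, share of CD8 T cells binding vesicles, and their 90th percentile fluorescence all below set limits, cut at about 80% in these data, passing the limit was not always enough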;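 further: values below 100% mean blocked vesicle binding to the CD8+ T cells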
#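 Material: murine 2C transgenic CD8+ T lymphocytes / Also added: QL9-peptide-loaded Drosophila micro-vesicles bearing Ld, ICAM-1 and B7-1 / Schedule: binding step 1.5 h, 37 °C, antibody labelling 20 min, ice / Signal: flow cytometry, PE anti-B7-1 (FL2) versus Alexa647 anti-CD8 (FL8), PFA-fixed / Evaluation: percent CD8+ FL2 mean versus row control / Benchmarks: naked versus QL9-loaded vesicles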
# Pemphigus Ab inh: inhibitors of pemphigus antibody binding to DSG3, primary screen, biochemical, bead-based, flow cytometry, scFv-GFP; binding (percent of control), % at 10 µM; Desmoglein-3 (Homo sapiens), P32926; DSG3-coupled beads, scFv-anti-DSG3-GFP binding; active compounds read low; actives 0.48% (n = 310,000); AID 588358, 2011;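 active means binding more than 3 SD below its plate's average and above zero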;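 further: hits lower antibody fragment binding to DSG3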
# GPR7 antag: GPR7 receptor antagonists, primary screen, cell-based, fluorescence, single concentration | GPR7-expressing cells, fluorescence antagonist assay | inhibition, % at 4.4 µM | actives 1.1% (n = 290,000) | AID 1861, 2009; in the data active means inhibition above about 16%, passing the limit was not always enough;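 further: cells stimulated with the agonist NPW; 0% = agonist with vehicle and 100% = vehicle without agonist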
# Target sequence (P48145 whole entry, looked up): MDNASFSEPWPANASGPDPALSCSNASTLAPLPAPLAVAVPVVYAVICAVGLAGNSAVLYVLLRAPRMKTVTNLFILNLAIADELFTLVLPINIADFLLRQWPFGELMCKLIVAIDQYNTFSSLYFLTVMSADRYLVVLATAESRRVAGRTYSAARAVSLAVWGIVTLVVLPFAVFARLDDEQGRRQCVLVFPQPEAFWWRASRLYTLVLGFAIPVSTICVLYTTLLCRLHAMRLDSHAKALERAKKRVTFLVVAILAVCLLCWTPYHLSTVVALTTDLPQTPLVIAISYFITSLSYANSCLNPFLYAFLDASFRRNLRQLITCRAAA
# pCIP destab: p/CIP-EGFP fusion destabilizers, primary screen, fluorescence, F442A cells | Q05BA5 | 16 h | decrease of EGFP signal, % at 10 µM | actives 0.01% (n = 290,000) | AID 1984, 2009;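 active means EGFP signal decrease of at least 30% at 10 µM or well 3 SD below plate mean, unless failing retest; inactive means the rest, including hits failing retest or dose response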
# CHT allo act: CHT positive allosteric modulators, primary screen, cell-based, membrane potential dye, choline EC20. CHT-expressing cells; active compounds read high; LV-AA mutant CHT in HEK293 cells. B-score at 10 µM. actives 0.49% (n = 310,000);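 active means initial fluorescence not abnormally high and integrated response B-score, plate-corrected, over 3 SD above library mean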
# CHT block: inhibitors of human choline transporter CHT; High affinity choline transporter 1 (Homo sapiens), Q9GZV3; CHT-expressing cells, membrane potential dye, choline response; active compounds read low; B-score at 10 µM; actives 0.86% (n = 310,000); AID 488975, 2010;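 active means B-score over 3 SD under the library average, and starting fluorescence ratio not unusually high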;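 further: choline stimulus applied at its EC90 after an EC20 pre-addition; B-score computed on integrated fluorescence ratio after choline addition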
# * marks the source's active call; other numbers are inactive results; i = inactive; / = not tested or not shown.
SMILES,T cell HTS,Pemphigus Ab inh,GPR7 antag,pCIP destab,CHT allo act,CHT block
COc1ccc(S(=O)(=O)N2CCCCC2)cc1NC(=O)CCNC(=O)c1ccc(Cl)cc1,293,50*,/,/,/,/
O=c1c(Br)ccc(Br)cc1Br,/,115,/,/,/,/
C=CCOC(=O)C1=C(C)NC(SCC(N)=O)=C(C#N)C1c1cccs1 (centres undefined),94,18*,-15,-7,i,i
O=C(Cn1cnc2c(NCc3ccccc3)ncnc21)NCCc1cc2ccccc2[nH]1,/,103,/,/,/,/
COc1ccc(/C=C2/SC(=S)N(NS(=O)(=O)c3ccc(C)cc3)C2=O)cc1,165,103,-8,-8,i,-5.6*
O=[N+]([O-])c1c(Nc2ccccc2O)ccc2nonc12,210,98,-18,-10,i,i
Nc1ncnc(N)c1NC(=O)c1ccc(OCc2ccccc2)cc1,/,101,/,/,/,/
O=C(Nc1ccccn1)C(c1ccccc1)c1ccccc1,/,107,/,/,/,/
c1ccc(OCc2nc(-c3ccncc3)no2)cc1,264,114,5,-26,i,i
CC(=O)OCC(=O)Nc1cc(S(=O)(=O)N2CCCCCC2)ccc1Cl,141,71*,-10,-12,i,i
COc1ccc2c(c1)c(N=NC(N)=S)c(O)n2CC(=O)c1ccccc1,281,59*,-7,-12,i,i
Clc1ccc(-c2nc3cc(CN4CCCCC4)ccc3o2)cc1,239,72*,-15,-4,i,i
COc1ccccc1C(=O)NCCC(=O)Nc1ccc(S(=O)(=O)N2CC(C)CC(C)C2)cc1 (centres undefined),293,/,/,/,/,/
COc1cccc(NC(=O)N(C)C[C@@H]2OCc3cn(nn3)CCCC(=O)N([C@H](C)CO)C[C@H]2C)c1,/,113,/,/,/,/
CS(=O)(=O)c1ccccc1C(=O)NCCC(c1ccccc1)c1ccccc1,329,45*,-8,7,i,i
Cc1ccccc1C1c2[nH]c3ccccc3c2C[C@H]2C(=O)N(c3ccccc3C(=O)NCCN3CCOCC3)C(=O)N12 (some centres undefined),398,103,10,-7,i,i
CCOC(=O)c1nnn(-c2nonc2NC(C)=O)c1C,304,52*,-8,-4,i,i
Cc1ccc(C)n1NC(=O)c1cccs1,112,83*,-3,-5,i,i
CC12CCCC(CC(=O)O)(C1)NC(=O)C2 (centres undefined),/,64*,/,/,/,/
Cc1nc2cc3c(=O)n(C)cnc3cc2n1Cc1ccccc1,/,108,/,/,/,/
Clc1ccc(C[n+]2cc(-c3ccccc3)n3c2CCCCC3)c(Cl)c1,169,106,29*,-9,i,i
Cc1ccc(/C=C2\SC(=S)N(NS(=O)(=O)c3ccc(C)cc3)C2=O)cc1,157,118,-16,-20,i,i
CC(Oc1ccc(Br)cc1)C(=O)N(Cc1ccccc1)c1c(N)n(Cc2ccccc2)c(=O)[nH]c1=O (centres undefined),/,102,/,/,/,/
CC1(C)C2CCC1(C)C(OCC[N+](C)(C)CC(=O)OC1CCCCC1)C2 (centres undefined),191,86,20*,-11,i,i
O=C(O)c1ccc(-c2ccc(/C=C3\NC(=O)N(Cc4ccc(Cl)cc4)C3=O)o2)cc1Cl,/,80*,-3,-26,/,/
SMILES,T cell HTS,Pemphigus Ab inh,GPR7 antag,pCIP destab,CHT allo act,CHT block
COCCN(C(=O)COC(=O)C(C)(C)Oc1ccc(Cl)cc1)c1c(N)n(Cc2ccccc2)c(=O)[nH]c1=O,/,101,/,/,/,/
CC1CCCC(NC(=O)CSc2nnc(-c3cccnc3)n2N)C1C (centres undefined),333,128,/,/,/,/
Cc1cc(C)n2nc(C(=O)Nc3ccc4c(c3)OCCO4)nc2n1,324,103,/,/,/,/
O=C(COc1ccccc1Cl)N1CCc2ccccc2C1,148,118,0,6,i,i
CC(=O)Nc1ccc(S(=O)(=O)N2CCN(C(=O)CCC3CCCC3)CC2)cc1,589,107,20*,-1,i,i
O=c1c(OCc2ccccc2)cccn1Cc1ccccc1,/,105,/,/,/,/
